Source: PubChem BioAssay AID2097 (Broad Institute, 2009)
In all, about 300,000 compounds went through this assay and about 120 (0.04%) were called active. The entries come from a sample that favours actives as a whole. Unmarked numbers belong to inactive results.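 How the source made its calls: active means more than half of replicate wells score below -50%, meaning over 50% inhibition versus plate controls; inconclusive means some replicates but at most half score below -50%; inactive means no replicate scores below -50%.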

Each compound was assayed against Glycogen synthase kinase-3 beta (Homo sapiens) (UniProt P49841) (assay: blockers of GSK3B enzyme activity – biochemical, cell-free homogeneous, HTS, primary screen (AID 2097;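 further: 0% = median DMSO wells and -100% = median GW8510 positive control wells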)). Settings: GST-GSK3beta kinase, ADP-Glo luminescence, 60 min; at 10 µM; active compounds read low.
Glycogen synthase kinase-3 beta (Homo sapiens), sequence (P49841 whole entry, looked up, the tested form may be a part): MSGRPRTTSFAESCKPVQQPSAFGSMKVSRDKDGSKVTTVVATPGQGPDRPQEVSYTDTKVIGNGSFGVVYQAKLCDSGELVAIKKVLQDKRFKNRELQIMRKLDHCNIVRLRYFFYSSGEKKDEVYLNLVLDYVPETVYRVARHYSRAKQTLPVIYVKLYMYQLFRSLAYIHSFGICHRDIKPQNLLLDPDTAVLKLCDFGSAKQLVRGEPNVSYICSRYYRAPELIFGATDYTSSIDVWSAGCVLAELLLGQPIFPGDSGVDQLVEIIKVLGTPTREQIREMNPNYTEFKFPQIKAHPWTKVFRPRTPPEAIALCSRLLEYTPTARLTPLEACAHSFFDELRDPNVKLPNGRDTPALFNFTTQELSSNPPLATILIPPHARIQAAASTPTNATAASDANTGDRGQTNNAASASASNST
How it was run: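 Assay system: GST-fused GSK3beta enzyme, cell-free / Medium: Tris pH 7.5 buffer with MgCl2, DTT, BSA, heparin / Also added: peptide substrate plus 25 µM ATP (final) / Compound: 10 µM single point / Timing: kinase reaction with compound 60 min at room temperature / Detection: ADP-Glo luminescence / Benchmarks: DMSO neutral wells and GW8510 at 20 µM as positive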

| SMILES | activity score (negative = inhibition) |
| --- | --- |
| CC1CN(c2nc(Nc3ccccc3)nc(N)c2[N+](=O)[O-])CC(C)O1 (configuration not stated) | -27.9% |
| CCc1cccc(NC(=S)N(CCN(C)C)C2CCN(C(C)C)CC2)c1 | 1.7% |
| COC(=O)[C@@H]1C[C@@]2(O)[C@H](O)[C@H](O)[C@H](O)C[C@H]2N1Cc1ccc(C)s1 | 2.63% |
| COc1ccc(-n2nc(C(=O)NCC(=O)N3CCCCCC3)c3ccccc3c2=O)cc1Cl | -0.439% |
| O=C1CCN(CCc2ccccc2)CCN1CCOc1ccccc1 | 3.91% |
| CC(=O)N1CCN(S(=O)(=O)c2cccc(C(=O)NC3CCC(C)CC3)c2)CC1 (configuration not stated) | -4.6% |
| COc1ccccc1NC(=O)CCC(=O)N1CC(C)Oc2ccc(C)cc21 (configuration not stated) | -0.0566% |
| COC(=O)Nc1ccc(S(=O)(=O)N2CCN(CCN3C(=O)C4C5C=CC(C5)C4C3=O)CC2)cc1 (configuration not stated) | -3.94% |
| Cc1ccc(OCCNC(=O)CNC(=O)c2ccc(C)c(C)c2)cc1 | -1.65% |
| COc1ccc2c(c1OC)C(=O)N(c1ccc(O)cc1)C2 | -1.79% |
| CC(C)c1ccc(NC(=O)CCN2C(=O)c3ccc([N+](=O)[O-])cc3C2=O)cc1 | -3.13% |
| COC(C[C@H](O)CC(=O)[C@@H](C)OCc1ccccc1)OC | -8.84% |
| C=CCN1CCN(C(=O)CCCc2ccccc2)CC1 | 3.12% |
| Cc1nc(C)c(-c2nnc(-c3cccc(S(=O)(=O)N(C)C)c3)o2)cc1C(=O)NN | -3.56% |
| O=C(Cc1ccccc1)NCC1OCCc2ccccc21 (configuration not stated) | 1.24% |
| COc1ccc(NC(=O)C2CCC(CNS(=O)(=O)c3csc(C(N)=O)c3)CC2)cc1OC (configuration not stated) | 2.83% |
| Cc1c(CCC(=O)N[C@@H](CC(C)C)C(=O)O)c(=O)oc2c(C)c3oc4c(c3cc12)CCCC4 | -23.5% |
| Cc1cc(/C=N/Nc2ccc([N+](=O)[O-])cn2)c(C)n1-c1cccc(C(=O)O)c1 | -14.7% |
| O=C(Nc1cccc(Cl)c1)Nc1ccccc1NS(=O)(=O)c1cccs1 | 1.54% |

| SMILES | activity score (negative = inhibition) |
| --- | --- |
| CN(CC(=O)Nc1ccccc1Cl)C(=O)c1ccccc1SCC(=O)N1CCCC1 | -1.62% |
| CC(C)(C)NC(=O)CN(C(=O)c1csnn1)c1ccccc1-c1ccccc1 | -0.766% |
| Nc1cccnc1Sc1ccccc1 | -4.02% |
| CCC(C)(C)NC(=O)C(c1cccc(OC)c1OC)N(CC(C)C)C(=O)CCC(=O)Nc1cc(C)on1 (configuration not stated) | -2.19% |
| Cc1cc(C)c(OCCN2CC(C)OC(C)C2)c(Br)c1 (configuration not stated) | -2.1% |
| O=C(/C=C/c1cccc([N+](=O)[O-])c1)NCCSCc1ccco1 | -1% |
| O=C(CCN1C(=O)c2ccccc2C1=O)NNC(=O)c1ccc(Cl)cc1Cl | 1.29% |
| CC(=O)Nc1ccccc1OC(C)C(=O)N1CCC(C)CC1 (configuration not stated) | 0.974% |
| CCC(C(=O)OCC(=O)Nc1ccccc1-c1ccccc1)c1ccccc1 (configuration not stated) | 0.894% |
| CCCCC(NC(=O)c1cccc(Br)c1)C(=O)O (configuration not stated) | -0.419% |
| CCOc1ccccc1C(=O)NC1CC2CCCC(C1)N2Cc1ccccc1 (configuration not stated) | 1.55% |
| C=CCc1cccc(/C=N/NC(=O)COc2ccc(-n3cnnn3)cc2)c1O | -4.1% |
| CN(C)S(=O)(=O)c1ccc(N2CCCC2)c(C(=O)Nc2ccc(Br)cc2F)c1 | 3.14% |
| CCN(CC(=O)N1CCCC1)S(=O)(=O)c1ccc(F)cc1 | -0.618% |
| COCCn1c(SCC(=O)Nc2ccccc2F)nc2c(c1=O)SCC2 | 0.573% |
| O=S(=O)(NC1CC1)c1ccc(F)c(F)c1 | 1.68% |
| COCCCNC(=O)CNC(=S)N(Cc1cc(OC)c(OC)c(OC)c1)C1CCCC1 | -1.22% |
| CC(=O)Nc1ccc(C(=O)Nc2cccc(S(=O)(=O)NC3=NCCC3)c2)cc1 | 1.23% |
| O=C(NCCNc1ccc([N+](=O)[O-])cc1Cl)c1ccccc1F | -5.43% |

| SMILES | activity score (negative = inhibition) |
| --- | --- |
| CC(OC(=O)c1ccc(S(=O)(=O)N2CCOCC2)cc1)c1ccccc1 (configuration not stated) | -0.509% |
| CCS(=O)(=O)c1ccc(-c2cccc(NC(=O)c3ccc(Br)o3)c2)nn1 | 2.73% |
| CC(CCc1ccccc1)NCC(O)c1cccc([N+](=O)[O-])c1 (configuration not stated) | 0.339% |
| Nc1nc(NCCCN2CCOCC2)nc(Nc2ccccc2)c1[N+](=O)[O-] | -73.5% (active) |
| COc1ccc(OC)c(-c2csc(NC(=O)C3=NNC(=O)CC3)n2)c1 | -0.495% |
| CSCCNCc1cn(-c2ccc(F)cc2F)nc1-c1ccccc1C | 6.14% |
| COc1ccc([N+](=O)[O-])cc1NC(=O)COC(=O)/C=C/c1ccco1 | 1.89% |
| COC(=O)c1c(C(=O)OC)c(-c2cccc(C)c2)n2c1CS(=O)C2 (configuration not stated) | -0.0395% |
| CN1CCN(/N=C2/C(=O)Nc3ccc([N+](=O)[O-])cc32)CC1 | -63.8% (active) |
| CC(C)(C)c1ccc(C(=O)NNC(=O)Cc2ccccc2)cc1 | -1.05% |
| Cn1c(=O)[nH]c(=O)c2c1nc(N1CCN(C(c3ccccc3)c3ccccc3)CC1)n2CCO | -22.6% |
| Cc1csc(NC(=O)CSc2nc(=O)cc(N)n2-c2ccc(F)cc2)n1 | 1.17% |
| CCOc1ccc(/C=N/Nc2nncc(-c3ccccc3)n2)cc1OC | -0.0724% |
| CN1CCN(S(=O)(=O)c2ccc(Nc3ccc(F)cc3)nc2)CC1 | 2.53% |
| O=C(OCc1nnc(-c2ccccc2)o1)c1cc(=O)[nH]c2ccccc12 | -0.304% |
| O=C1NC(Nc2nc3ccccc3s2)(C(F)(F)F)C(=O)N1C1CCCCC1 (configuration not stated) | -3.19% |
| C=C(C)C(=O)O[C@H]1C/C(C)=C\C(=O)/C=C(\C)[C@H](O)[C@@H]2OC(=O)C(=C)[C@@H]21 | 2.58% |
| CC(=O)C1=C(C)NC(C)=C(C(C)=O)C1c1cn(-c2ccccc2)nc1-c1cccs1 | -1.7% |
| Nc1nc(CC(=O)CSc2ccc(Cl)cc2)nc(Nc2ccc(F)cc2)n1 | 0.55% |
